Source: the RNAGym collection of RNA variant scans (doi:10.1002/anie.201605470)

B1: Osa-1-4 twister ribozyme (parent)
chain: CCGCCUAACACUGCCAAUGCCGGUCCCAAGCCCGGAUAAAAGUGGAGGGGGCGG

Variants of: B1
Assay: self-cleavage, relative activity (ratio to wild type); higher = more cleavage; co-transcriptional
How it was run: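 In vitro transcription at 37 °C for 2 h allowed the twister ribozyme to cleave itself as it was made. Its 54-nucleotide Oryza sativa template had been synthesised with 97 % wild-type base and 1 % of each other base at the 48 positions downstream of the cleavage site. A template-switching oligonucleotide was used for reverse transcription, followed by PCR amplification and deep sequencing. Whether reads carried upstream sequence set the cleavage status, and relative activity is the fraction cleaved normalised to wild type.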

Variant	self-cleavage
CCGCCUAACACUGCCAAUGCCGGCCCCAAGCCCGGAUAAAAGUGGGGGGGGCGG [A46G U24C]	0.04
CCGCCUAACACUGCCAAUGCCGGACCCAAGCCCGGAUAAAAGUGGGGGGGGCGG [A46G U24A]	0.04
CCGCCUAACACUGCCAAUGCCGGGCCCAAGCCCGGAUAAAAGUGGGGGGGGCGG [A46G U24G]	0.02
CCGCCUAACACUGCCAAUCCCGGUCCCAAGCCCGGAUAAAAGUGGGGGGGGCGG [A46G G19C]	0.02
CCGCCUAACACUGCCAAUACCGGUCCCAAGCCCGGAUAAAAGUGGGGGGGGCGG [A46G G19A]	0.05
CCGCCUAACACUGCCAAUUCCGGUCCCAAGCCCGGAUAAAAGUGGGGGGGGCGG [A46G G19U]	0.04
CCGCCUAACACUUCCAAUGCCGGUCCCAAGCCCGGAUAAAAGUGGGGGGGGCGG [A46G G13U]	0.01
CCGCCUAACACUCCCAAUGCCGGUCCCAAGCCCGGAUAAAAGUGGGGGGGGCGG [A46G G13C]	0.02
CCGCCUAACACUACCAAUGCCGGUCCCAAGCCCGGAUAAAAGUGGGGGGGGCGG [A46G G13A]	0.02
CCGCCUUACACUGCCAAUGCCGGUCCCAAGCCCGGAUAAAAGUGGUGGGGGCGG [A46U A7U]	0.04
CCGCCUGACACUGCCAAUGCCGGUCCCAAGCCCGGAUAAAAGUGGUGGGGGCGG [A46U A7G]	0.07
CCGCCUCACACUGCCAAUGCCGGUCCCAAGCCCGGAUAAAAGUGGUGGGGGCGG [A46U A7C]	0.02
CCGCCUAACACGGCCAAUGCCGGUCCCAAGCCCGGAUAAAAGUGGGGGGGGCGG [A46G U12G]	0.07
CCGCCUAACACCGCCAAUGCCGGUCCCAAGCCCGGAUAAAAGUGGGGGGGGCGG [A46G U12C]	0.05
CCGCCUAACACAGCCAAUGCCGGUCCCAAGCCCGGAUAAAAGUGGGGGGGGCGG [A46G U12A]	0.05
CCGCCUAGCACUGCCAAUGCCGGUCCCAAGCCCGGAUAAAAGUGGUGGGGGCGG [A46U A8G]	0.08
CCGCCUAUCACUGCCAAUGCCGGUCCCAAGCCCGGAUAAAAGUGGUGGGGGCGG [A46U A8U]	0.07
CCGCCUACCACUGCCAAUGCCGGUCCCAAGCCCGGAUAAAAGUGGUGGGGGCGG [A46U A8C]	0.03
CCGCCUAACACUGCCAACGCCGGUCCCAAGCCCGGAUAAAAGUGGGGGGGGCGG [A46G U18C]	0.07
CCGCCUAACACUGCCAAAGCCGGUCCCAAGCCCGGAUAAAAGUGGGGGGGGCGG [A46G U18A]	0.06
CCGCCUAACACUGCCAAGGCCGGUCCCAAGCCCGGAUAAAAGUGGGGGGGGCGG [A46G U18G]	0.13
CCGCCUAACACUGCCAAUGCCGGUCCCAAGCGCGGAUAAAAGUGGGGGGGGCGG [A46G C32G]	0.07
CCGCCUAACACUGCCAAUGCCGGUCCCAAGCACGGAUAAAAGUGGGGGGGGCGG [A46G C32A]	0.03
CCGCCUAACACUGCCAAUGCCGGUCCCAAGCUCGGAUAAAAGUGGGGGGGGCGG [A46G C32U]	0.04
CCGCCUAACACUGCCAAUGCCGGUCCCAAGCCCGGAUAAAAGUGGGUGGGGCGG [A46G G47U]	0.06

Variant	self-cleavage
CCGCCUAACACUGCCAAUGCCGGUCCCAAGCCCGGAUAAAAGUGGGCGGGGCGG [A46G G47C]	0.03
CCGCCUAACACUGCCAAUGCCGGUCCCAAGCCCGGAUAAAAGUGGGAGGGGCGG [A46G G47A]	0.06
CCGCCUAACACUGCCAAUGCCGGUCCCAAGCCCGGAUAAAAGUGGUGGGGGCGG [A46U]	0.08
CCGCCUAACACUGCCAAUGCCGGUCCCAACCCCGGAUAAAAGUGGGGGGGGCGG [A46G G30C]	0.01
CCGCCUAACACUGCCAAUGCCGGUCCCAAUCCCGGAUAAAAGUGGGGGGGGCGG [A46G G30U]	0.03
CCGCCUAACACUGCCAAUGCCGGUCCCAAACCCGGAUAAAAGUGGGGGGGGCGG [A46G G30A]	0.02
CCGCCUAACACUGCCAAUGCCGGUCCCAAGCCCGGAUAAAAGUGGGGGCGGCGG [A46G G49C]	0.03
CCGCCUAACACUGCCAAUGCCGGUCCCAAGCCCGGAUAAAAGUGGGGGUGGCGG [A46G G49U]	0.03
CCGCCUAACACUGCCAAUGCCGGUCCCAAGCCCGGAUAAAAGUGGGGGAGGCGG [A46G G49A]	0.03
CCGCCUAACACUGCCAAUGCCGGUCCCAAGCCCUGAUAAAAGUGGGGGGGGCGG [A46G G34U]	0.05
CCGCCUAACACUGCCAAUGCCGGUCCCAAGCCCAGAUAAAAGUGGGGGGGGCGG [A46G G34A]	0.06
CCGCCUAACACUGCCAAUGCCGGUCCCAAGCCCCGAUAAAAGUGGGGGGGGCGG [A46G G34C]	0.05
CCGCCUAACACUGCCAAUGCCGGUCCCAAGCCCGAAUAAAAGUGGGGGGGGCGG [A46G G35A]	0.07
CCGCCUAACACUGCCAAUGCCGGUCCCAAGCCCGUAUAAAAGUGGGGGGGGCGG [A46G G35U]	0.08
CCGCCUAACACUGCCAAUGCCGGUCCCAAGCCCGCAUAAAAGUGGGGGGGGCGG [A46G G35C]	0.05
CCGCCUAACACUGCCAAUGCCGGUCCCAAGCCCGGAUAAAAGUGGGGGGGGAGG [A46G C52A]	0.1
CCGCCUAACACUGCCAAUGCCGGUCCCAAGCCCGGAUAAAAGUGGGGGGGGGGG [A46G C52G]	0.24
CCGCCUAACACUGCCAAUGCCGGUCCCAAGCCCGGAUAAAAGUGGGGGGGGUGG [A46G C52U]	0.09
CCGCCUAACACUGCCAAUGCCGGUCCCAAGCCCGGAUAAAAGUGGGGCGGGCGG [A46G G48C]	0.03
CCGCCUAACACUGCCAAUGCCGGUCCCAAGCCCGGAUAAAAGUGGGGUGGGCGG [A46G G48U]	0.02
CCGCCUAACACUGCCAAUGCCGGUCCCAAGCCCGGAUAAAAGUGGGGAGGGCGG [A46G G48A]	0.02
CCGCCUAACAAUGCCAAUGCCGGUCCCAAGCCCGGAUAAAAGUGGUGGGGGCGG [A46U C11A]	0.06
CCGCCUAACAUUGCCAAUGCCGGUCCCAAGCCCGGAUAAAAGUGGUGGGGGCGG [A46U C11U]	0.08
CCGCCUAACAGUGCCAAUGCCGGUCCCAAGCCCGGAUAAAAGUGGUGGGGGCGG [A46U C11G]	0.05
CCGCCUAACACUGCCAAUGCCGGUCCGAAGCCCGGAUAAAAGUGGGGGGGGCGG [A46G C27G]	0.04

Variant	self-cleavage
CCGCCUAACACUGCCAAUGCCGGUCCUAAGCCCGGAUAAAAGUGGGGGGGGCGG [A46G C27U]	0.04
CCGCCUAACACUGCCAAUGCCGGUCCAAAGCCCGGAUAAAAGUGGGGGGGGCGG [A46G C27A]	0.05
CCGCCUAACACUGCCAAUGCCAGUCCCAAGCCCGGAUAAAAGUGGGGGGGGCGG [A46G G22A]	0.08
CCGCCUAACACUGCCAAUGCCCGUCCCAAGCCCGGAUAAAAGUGGGGGGGGCGG [A46G G22C]	0.02
CCGCCUAACACUGCCAAUGCCUGUCCCAAGCCCGGAUAAAAGUGGGGGGGGCGG [A46G G22U]	0.06
CCGCCUAACACUGCCAAUGCCGGUCCCAAGCCCGGACAAAAGUGGGGGGGGCGG [A46G U37C]	0.08
CCGCCUAACACUGCCAAUGCCGGUCCCAAGCCCGGAGAAAAGUGGGGGGGGCGG [A46G U37G]	0.09
CCGCCUAACACUGCCAAUGCCGGUCCCAAGCCCGGAAAAAAGUGGGGGGGGCGG [A46G U37A]	0.05
CCGCCUAACACUGCCAAUGCCGGUCCCAAGCCCGGAUAAAAGUGGGGGGGGCCG [A46G G53C]	0.03
CCGCCUAACACUGCCAAUGCCGGUCCCAAGCCCGGAUAAAAGUGGGGGGGGCAG [A46G G53A]	0.07
CCGCCUAACACUGCCAAUGCCGGUCCCAAGCCCGGAUAAAAGUGGGGGGGGCUG [A46G G53U]	0.07
CCGCCUAACACUGCCAAUGCCGGUCCCAAGCCAGGAUAAAAGUGGGGGGGGCGG [A46G C33A]	0.04
CCGCCUAACACUGCCAAUGCCGGUCCCAAGCCGGGAUAAAAGUGGGGGGGGCGG [A46G C33G]	0.03
CCGCCUAACACUGCCAAUGCCGGUCCCAAGCCUGGAUAAAAGUGGGGGGGGCGG [A46G C33U]	0.06
CCGCCUAACACUGCCAAUGCCGGUCCCAAGCCCGGAUAAAAGUGGGGGGUGCGG [A46G G50U]	0.06
CCGCCUAACACUGCCAAUGCCGGUCCCAAGCCCGGAUAAAAGUGGGGGGAGCGG [A46G G50A]	0.08
CCGCCUAACACUGCCAAUGCCGGUCCCAAGCCCGGAUAAAAGUGGGGGGCGCGG [A46G G50C]	0.06
CCGCCUAACACUGCCAAUGCCGGUCCCAAGCCCGGAUAAAAGUGGGGGGGGCGC [A46G G54C]	0.06
CCGCCUAACACUGCCAAUGCCGGUCCCAAGCCCGGAUAAAAGUGGGGGGGGCGA [A46G G54A]	0.07
CCGCCUAACACUGCCAAUGCCGGUCCCAAGCCCGGAUAAAAGUGGGGGGGGCGU [A46G G54U]	0.11
CCGCCUAACACUGUCAAUGCCGGUCCCAAGCCCGGAUAAAAGUGGUGGGGGCGG [A46U C14U]	0.06
CCGCCUAACACUGGCAAUGCCGGUCCCAAGCCCGGAUAAAAGUGGUGGGGGCGG [A46U C14G]	0.03
CCGCCUAACACUGACAAUGCCGGUCCCAAGCCCGGAUAAAAGUGGUGGGGGCGG [A46U C14A]	0.03
CCGCCUAAGACUGCCAAUGCCGGUCCCAAGCCCGGAUAAAAGUGGUGGGGGCGG [A46U C9G]	0.06
CCGCCUAAAACUGCCAAUGCCGGUCCCAAGCCCGGAUAAAAGUGGUGGGGGCGG [A46U C9A]	0.02

Variant	self-cleavage
CCGCCUAAUACUGCCAAUGCCGGUCCCAAGCCCGGAUAAAAGUGGUGGGGGCGG [A46U C9U]	0.04
CCGCCUAACACUGCCAAUGCCGGUCCCAAGCCCGGAUAAAAGUUGGGGGGGCGG [A46G G44U]	0.07
CCGCCUAACACUGCCAAUGCCGGUCCCAAGCCCGGAUAAAAGUCGGGGGGGCGG [A46G G44C]	0.05
CCGCCUAACACUGCCAAUGCCGGUCCCAAGCCCGGAUAAAAGUAGGGGGGGCGG [A46G G44A]	0.05
CCGCCUAACACUGCCAAUGCCGAUCCCAAGCCCGGAUAAAAGUGGGGGGGGCGG [A46G G23A]	0.05
CCGCCUAACACUGCCAAUGCCGUUCCCAAGCCCGGAUAAAAGUGGGGGGGGCGG [A46G G23U]	0.03
CCGCCUAACACUGCCAAUGCCGCUCCCAAGCCCGGAUAAAAGUGGGGGGGGCGG [A46G G23C]	0.02
CCGCCUAACACUGCCAAUGCCGGUCCCAAGCCCGGAUAAAACUGGGGGGGGCGG [A46G G42C]	0.04
CCGCCUAACACUGCCAAUGCCGGUCCCAAGCCCGGAUAAAAAUGGGGGGGGCGG [A46G G42A]	0.05
CCGCCUAACACUGCCAAUGCCGGUCCCAAGCCCGGAUAAAAUUGGGGGGGGCGG [A46G G42U]	0.04
CCGCCUAACACUGCCAAUGCCGGUCCCAAGCCCGGAUAAAAGUGGGGGGGUCGG [A46G G51U]	0.05
CCGCCUAACACUGCCAAUGCCGGUCCCAAGCCCGGAUAAAAGUGGGGGGGCCGG [A46G G51C]	0.04
CCGCCUAACACUGCCAAUGCCGGUCCCAAGCCCGGAUAAAAGUGGGGGGGACGG [A46G G51A]	0.05
CCGCCUAACACUGCCAAUGCCGGUCCCAAGUCCGGAUAAAAGUGGGGGGGGCGG [A46G C31U]	0.05
CCGCCUAACACUGCCAAUGCCGGUCCCAAGGCCGGAUAAAAGUGGGGGGGGCGG [A46G C31G]	0.03
CCGCCUAACACUGCCAAUGCCGGUCCCAAGACCGGAUAAAAGUGGGGGGGGCGG [A46G C31A]	0.01
CCGCCUAACACUGCCAAUGCCGGUCCCAAGCCCGGAUAAAAGAGGGGGGGGCGG [A46G U43A]	0.06
CCGCCUAACACUGCCAAUGCCGGUCCCAAGCCCGGAUAAAAGCGGGGGGGGCGG [A46G U43C]	0.04
CCGCCUAACACUGCCAAUGCCGGUCCCAAGCCCGGAUAAAAGGGGGGGGGGCGG [A46G U43G]	0.12
CCGCCUAACACUGCCAAUGCCGGUCCCAAGCCCGGAUAAAAGUGAGGGGGGCGG [A46G G45A]	0.06
CCGCCUAACACUGCCAAUGCCGGUCCCAAGCCCGGAUAAAAGUGUGGGGGGCGG [A46G G45U]	0.03
CCGCCUAACACUGCCAAUGCCGGUCCCAAGCCCGGAUAAAAGUGCGGGGGGCGG [A46G G45C]	0.03
